Experimental data: ChEMBL document CHEMBL3124881, “New perspectives on the synthesis and antichagasic activity of 3-alkoxy-1-alkyl-5-nitroindazoles” (Eur J Med Chem, 2014)
Active and inactive are the calls of the source. The rule behind the calls is not given here.

Experiments:
[1] = system: Trypanosoma cruzi; test: Antitrypanosomal activity against Trypanosoma cruzi (IRHOD/CO/2008/SN3) amastigotes infected in African green monkey Vero cells after 72 hrs by Giemsa staining-based microscopic analysis; type: functional, organism-based
In short: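 SN3 strain. Vero cells in RPMI with 10% inactivated FBS at 37 °C, 5% CO2, seeded at 1 × 10⁴ cells/well on coverslips and grown 2 days. Infected with metacyclic forms at 10:1 for 24 h, then washed. Drugs at 100, 50, 25, 10 and 1 for 72 h. Methanol fixation, Giemsa stain, amastigotes counted over 200 host cells. IC50 by linear regression; mean of four experiments.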

[2] = Selectivity index, ratio of IC50 for African green monkey Vero cells to IC50 for Trypanosoma cruzi (IRHOD/CO/2008/SN3) epimastigotes; type: toxicity, cell-based; conditions: read-out: Ratio IC50
In short: (§1)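 SI calculated as IC50 on Vero cells divided by IC50 on the corresponding parasite form (epimastigote, amastigote or trypomastigote).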

[3] = Selectivity index, ratio of IC50 for African green monkey Vero cells to IC50 for Trypanosoma cruzi (IRHOD/CO/2008/SN3) amastigotes; type: toxicity, cell-based; conditions: read-out: Ratio IC50; in short: as §1
[4] = system: Vero; test: Cytotoxicity against African green monkey Vero cells assessed as cell viability after 72 hrs by propidium iodide staining-based flow cytometric analysis; conditions: Chlorocebus sabaeus
In short: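 Vero cells in RPMI with 10% inactivated FBS at 37 °C, 5% CO2, treated 72 h across 1–100. Stained with propidium iodide, then fluorescein diacetate (100 ng/mL), each 10 min at 28 °C in the dark. Cells spun at 400 g, washed in PBS, analysed by flow cytometry. % viability versus control; IC50 by linear regression.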

[5] = system: Trypanosoma cruzi; test: Antitrypanosomal activity against Trypanosoma cruzi (IRHOD/CO/2008/SN3) trypomastigotes infected in Balb/c albino mouse after 24 hrs by Neubauer chamber counting analysis; type: functional, organism-based
In short: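 Blood taken at the day-7 parasitemia peak from BALB/c mice infected with SN3. Diluted with uninfected murine blood to 4 × 10⁶ trypomastigotes/mL, then 1:2 in RPMI 1640 (2 × 10⁶/mL). Drugs (DMSO stocks) at 100, 50, 25, 10 and 1; incubated 24 h at 4–8 °C. Neubauer chamber counts; IC50 by linear regression; three repeats.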

[6] = Selectivity index, ratio of IC50 for African green monkey Vero cells to IC50 for Trypanosoma cruzi (IRHOD/CO/2008/SN3) trypomastigotes; type: toxicity, cell-based; conditions: read-out: Ratio IC50; in short: as §1
[7] = system: Trypanosoma cruzi; test: Antitrypanosomal activity against Trypanosoma cruzi (IRHOD/CO/2008/SN3) epimastigotes after 72 hrs by Neubauer chamber counting analysis; type: functional, organism-based
In short: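 SN3 epimastigotes grown in MTL medium with 10% inactivated FBS at 28 °C. Compounds dissolved in DMSO (0.01% final) and added at 100, 50, 25, 10 and 1. Parasites counted at 72 h in a Neubauer haemocytometer. IC50 from linear regression of Kc values; averages of four experiments.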

[8] = system: Trypanosoma cruzi; test: Antitrypanosomal activity against Trypanosoma cruzi (IRHOD/CO/2008/SN3) epimastigotes assessed as change in ethanol level at IC25 after 96 hrs by [1H]-NMR spectroscopic analysis relative to control; type: functional
In short: (§2)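 Epimastigote cultures started at 5 × 10⁵ cells/mL and given IC25 concentrations, with untreated control cultures. After 96 h at 28 °C, cells spun at 400 g for 10 min. Excreted metabolites in the supernatant identified by ¹H NMR chemical shifts.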

[9] = system: Trypanosoma cruzi; test: Antitrypanosomal activity against Trypanosoma cruzi (IRHOD/CO/2008/SN3) epimastigotes assessed as change in succinate level at IC25 after 96 hrs by [1H]-NMR spectroscopic analysis relative to control; type: functional; in short: as §2
[10] = system: Trypanosoma cruzi; test: Antitrypanosomal activity against Trypanosoma cruzi (IRHOD/CO/2008/SN3) epimastigotes assessed as presence of little electron-dense cytoplasm at IC25 after 96 hrs by transmission electron microscopic analysis; type: functional, organism-based
[11] = system: Trypanosoma cruzi; test: Antitrypanosomal activity against Trypanosoma cruzi (IRHOD/CO/2008/SN3) epimastigotes assessed as change in acetate level at IC25 after 96 hrs by [1H]-NMR spectroscopic analysis; type: functional, organism-based; in short: as §2
[12] = system: Trypanosoma cruzi; test: Antitrypanosomal activity against Trypanosoma cruzi (IRHOD/CO/2008/SN3) epimastigotes assessed as damaged glycosomes at IC25 after 96 hrs by transmission electron microscopic analysis; type: functional, organism-based
[13] = system: Trypanosoma cruzi; test: Antitrypanosomal activity against Trypanosoma cruzi (IRHOD/CO/2008/SN3) epimastigotes assessed as damaged mitochondria at IC25 after 96 hrs by transmission electron microscopic analysis; type: functional, organism-based
[14] = system: Trypanosoma cruzi; test: Antitrypanosomal activity against Trypanosoma cruzi (IRHOD/CO/2008/SN3) infected in African green monkey Vero cells assessed as reduction in number of amastigotes at IC25 treated for 12 hrs followed by compound-washout measured after 10 days by microscopic analysis relative to control; type: functional
In short: (§3)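 Vero cells grown 2 days, then infected with metacyclic forms at 10:1. Drugs at IC25 added immediately after infection for 12 h at 37 °C, 5% CO2, then removed by washing. Cultures grown 10 days with medium renewed every 48 h. Methanol-fixed, Giemsa-stained preparations: % infected cells and amastigotes per infected cell over 200 host cells; trypomastigotes counted in the medium. Means of three experiments.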

[15] = system: Trypanosoma cruzi; test: Antitrypanosomal activity against Trypanosoma cruzi (IRHOD/CO/2008/SN3) infected in BALB/c mouse assessed as reduction in parasitemia at 1 mg/kg/day, ip treated from day 5 to day 10 post-infection measured on day 14 post-infection; type: functional, organism-based
In short: (§4)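 Female BALB/c mice (groups of three) infected ip with 1 × 10⁵ metacyclic forms. Given 1 mg/kg/day ip for five days (days 5–10 post-infection); infected untreated controls included. Mandibular-vein blood (5 µL) diluted 1:15 in citrate/lysis buffer, with trypomastigotes/mL counted every 3–4 days. Mean values reported.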

[16] = system: Trypanosoma cruzi; test: Antitrypanosomal activity against Trypanosoma cruzi (IRHOD/CO/2008/SN3) epimastigotes assessed as parasite death at IC25 after 96 hrs by transmission electron microscopic analysis; type: functional, organism-based
[17] = system: Trypanosoma cruzi; test: Antitrypanosomal activity against Trypanosoma cruzi (IRHOD/CO/2008/SN3) infected in BALB/c mouse assessed as reduction in parasite specific antibodies level at 1 mg/kg/day, ip treated from day 5 to day 10 post-infection measured from day 30 to day 120 post-infection by ELISA; type: functional, organism-based
In short: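 Female BALB/c mice (6–8 weeks, 20–25 g, groups of three) infected ip with 1 × 10⁵ metacyclic forms. Dosed 1 mg/kg/day ip on days 5–10 post-infection; infected untreated controls included. ELISA on blood diluted 1:50 in PBS, using excreted Fe-SOD antigen from epimastigotes, at days 30 and 120. Read-out is ΔA490 (day 120 minus day 30).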

[18] = system: Mus musculus; test: Toxicity in BALB/c mouse assessed as mortality at 1 mg/kg/day, ip; type: organism-based; parameters: route intraperitoneal; conditions: in vivo
In short: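 Female BALB/c mice (6-8 weeks, 20-25 g), groups of three, infected ip with 1 × 10⁵ T. cruzi SN3 metacyclic forms. Dosing ip at 1 mg/kg/day for five consecutive days (days 5-10 post-infection). Controls were uninfected, infected-untreated and uninfected-treated groups. Mice followed to day 120 post-infection, with deaths recorded.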

[19] = system: Trypanosoma cruzi; test: Antitrypanosomal activity against Trypanosoma cruzi (IRHOD/CO/2008/SN3) epimastigotes assessed as large vacuolization with lipidic type vacuoles occupying cytoplasm at IC25 after 96 hrs by transmission electron microscopic analysis; type: functional, organism-based
[20] = system: Trypanosoma cruzi; test: Antitrypanosomal activity against Trypanosoma cruzi (IRHOD/CO/2008/SN3) epimastigotes assessed as change in L-alanine level at IC25 after 96 hrs by [1H]-NMR spectroscopic analysis relative to control; type: functional; in short: as §2
[21] = system: Trypanosoma cruzi; test: Antitrypanosomal activity against Trypanosoma cruzi (IRHOD/CO/2008/SN3) epimastigotes assessed as change in L-lactate level at IC25 after 96 hrs by [1H]-NMR spectroscopic analysis relative to control; type: functional; in short: as §2
[22] = system: Trypanosoma cruzi; test: Antitrypanosomal activity against Trypanosoma cruzi (IRHOD/CO/2008/SN3) infected in BALB/c mouse assessed as reduction in parasitemia at 1 mg/kg/day, ip treated from day 5 to day 10 post-infection measured on day 30 post-infection relative to control; type: functional; parameters: scale not given: the % may be the effect or the level left; conditions: route intraperitoneal; in short: as §4
[23] = system: Trypanosoma cruzi; test: Antitrypanosomal activity against Trypanosoma cruzi (IRHOD/CO/2008/SN3) infected in African green monkey Vero cells assessed as reduction in infection rate at IC25 treated for 12 hrs followed by compound-washout measured after 10 days by microscopic analysis relative to control; type: functional; in short: as §3
[24] = system: Trypanosoma cruzi; test: Antitrypanosomal activity against Trypanosoma cruzi (IRHOD/CO/2008/SN3) infected in African green monkey Vero cells assessed as reduction in number of trypomastigotes at IC25 treated for 12 hrs followed by compound-washout measured after 10 days by microscopic analysis relative to control; type: functional; in short: as §3

Row | Compound | IC50 [1] [µM] | selectivity ratio [2] | selectivity ratio [3] | IC50 [4] [µM] | IC50 [5] [µM] | selectivity ratio [6] | IC50 [7] [µM] | other results
1 | CN(CCOCCn1nc(OCc2ccccc2)c2cc([N+](=O)[O-])ccc21)CCOCCn1nc(OCc2ccccc2)c2cc([N+](=O)[O-])ccc21 | 16.5 | 4.8 | 7.8 | 128 | 16.5 | 7.8 | 26.6 | 
2 | CNCCOCCn1nc(OCc2ccccc2)c2cc([N+](=O)[O-])ccc21 | 16.6 | 11.2 | 12.9 | 214 | 14.5 | 14.7 | 19.1 | Activity [8]: inactive; Activity [9]: 13%; Activity [10]: Active; Activity [11]: inactive; Activity [12]: Active; Activity [13]: Active; inhibition (INH) [14]: 63%; Activity [15]: Active; Activity [16]: Active; Activity [17]: Active; Activity [18]: Non-toxic; Activity [19]: Active; Activity [20]: inactive; Activity [21]: 17%; Activity [22]: 39%; inhibition (INH) [23]: 78%; inhibition (INH) [24]: 75%
3 | COc1nn(CCOCCN(C)CCOCCn2nc(OC)c3cc([N+](=O)[O-])ccc32)c2ccc([N+](=O)[O-])cc12 | 27.9 | 4.1 | 4.6 | 130 | 20.4 | 6.3 | 24.6 | 
4 | COc1nn(C)c2ccc([N+](=O)[O-])cc12 | 32.6 | 7.4 | 5.6 | 183 | 24.8 | 7.4 | 24.7 | 
5 | Cn1nc(OCc2ccccc2)c2cc([N+](=O)[O-])ccc21 | 14.1 | 11 | 13.7 | 194 | 12 | 16.1 | 17.6 | Activity [8]: 11%; Activity [9]: 35%; Activity [10]: Active; Activity [11]: inactive; Activity [12]: Active; Activity [13]: Active; inhibition (INH) [14]: 76%; Activity [15]: Active; Activity [16]: Active; Activity [17]: Active; Activity [18]: Non-toxic; Activity [19]: Active; Activity [20]: 19%; Activity [21]: 23%; Activity [22]: 33%; inhibition (INH) [23]: 82%; inhibition (INH) [24]: 80%
6 | COc1nn(CCOCCNCCOCCn2nc(OC)c3cc([N+](=O)[O-])ccc32)c2ccc([N+](=O)[O-])cc12 | 25.7 | 0.5 | 0.6 | 16.9 | 26.4 | 0.6 | 31.2 | 
7 | CNCCOCCn1nc(OC)c2cc([N+](=O)[O-])ccc21 | 23.4 | 3.3 | 3.7 | 87.6 | 20.5 | 4.3 | 26.7 | 
8 | COc1nn(CCOCCN)c2ccc([N+](=O)[O-])cc12 | 26.5 | 3.2 | 3.3 | 87.2 | 20.7 | 4.2 | 27.3 | 
